From ChEMBL document CHEMBL3396951, “Design, synthesis and SAR studies of GABA uptake inhibitors derived from 2-substituted pyrrolidine-2-yl-acetic acids” (Bioorg Med Chem, 2015)

Experiments:
[1] = target: T1, Sodium- and chloride-dependent GABA transporter 1 (Mus musculus, UniProt P31648); test: Inhibition of mouse GAT1 expressed in HEK293 cells by [3H]GABA uptake assay; assay type: cell-based
GABA transporter 2 = target: T2, GABA transporter 2 (Mus musculus, UniProt P31651); test: Inhibition of mouse GAT2 expressed in HEK293 cells by [3H]GABA uptake assay; assay type: cell-based
T2 sequence (P31651 whole entry): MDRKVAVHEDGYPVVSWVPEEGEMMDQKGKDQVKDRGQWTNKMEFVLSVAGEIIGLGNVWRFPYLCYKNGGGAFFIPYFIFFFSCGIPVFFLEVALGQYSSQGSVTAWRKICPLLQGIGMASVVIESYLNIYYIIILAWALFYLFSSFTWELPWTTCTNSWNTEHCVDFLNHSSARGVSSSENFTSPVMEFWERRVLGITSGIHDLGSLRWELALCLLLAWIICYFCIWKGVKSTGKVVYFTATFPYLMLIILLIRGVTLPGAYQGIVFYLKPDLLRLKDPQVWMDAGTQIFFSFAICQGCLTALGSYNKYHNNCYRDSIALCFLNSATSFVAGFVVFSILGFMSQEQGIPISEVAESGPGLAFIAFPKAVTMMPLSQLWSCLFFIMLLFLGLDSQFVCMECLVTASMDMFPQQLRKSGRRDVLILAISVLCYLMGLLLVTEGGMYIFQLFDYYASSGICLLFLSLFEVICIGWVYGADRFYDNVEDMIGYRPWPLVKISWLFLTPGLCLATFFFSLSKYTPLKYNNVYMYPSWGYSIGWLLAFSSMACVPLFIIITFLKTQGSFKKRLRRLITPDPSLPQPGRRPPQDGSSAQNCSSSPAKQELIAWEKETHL
Summary of the method: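 [3H]GABA uptake inhibition in HEK293 cells expressing mGAT1–4 or hGAT-1, reported as pIC50 (mean ± SEM, n = 3 independent experiments). The hGAT-1 assay matched the mGAT1 assay except that HEK293 […] expressing hGAT-1 was used.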

GABA transporter 4 = target: T3, GABA transporter 4 (Mus musculus, UniProt P31650); test: Inhibition of mouse GAT4 expressed in HEK293 cells by [3H]GABA uptake assay; assay type: cell-based
T3 sequence (P31650 whole entry): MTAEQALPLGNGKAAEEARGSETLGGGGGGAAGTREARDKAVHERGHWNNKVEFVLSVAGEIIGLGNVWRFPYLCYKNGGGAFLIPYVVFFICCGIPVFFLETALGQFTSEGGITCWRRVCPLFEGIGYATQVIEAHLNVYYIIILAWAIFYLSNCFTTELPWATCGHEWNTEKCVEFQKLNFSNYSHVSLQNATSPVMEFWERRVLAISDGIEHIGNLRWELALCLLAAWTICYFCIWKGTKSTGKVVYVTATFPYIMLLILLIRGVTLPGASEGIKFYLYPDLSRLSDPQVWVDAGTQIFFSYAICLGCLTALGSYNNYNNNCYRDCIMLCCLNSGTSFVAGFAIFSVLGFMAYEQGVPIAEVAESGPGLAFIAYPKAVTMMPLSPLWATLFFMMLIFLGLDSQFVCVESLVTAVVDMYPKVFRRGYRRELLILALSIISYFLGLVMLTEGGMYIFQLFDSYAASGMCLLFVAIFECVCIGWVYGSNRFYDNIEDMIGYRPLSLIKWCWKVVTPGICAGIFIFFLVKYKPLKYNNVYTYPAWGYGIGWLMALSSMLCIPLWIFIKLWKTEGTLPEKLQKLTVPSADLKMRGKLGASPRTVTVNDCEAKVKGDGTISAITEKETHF

[2] = target: T4, Sodium- and chloride-dependent GABA transporter 1 (Homo sapiens, UniProt P30531); test: Binding affinity to human GAT1 expressed in HEK293 cells using NO71156 as unlabelled marker by LC-ESI-MS-MS based competitive MS binding assay; assay type: cell-based
T4 sequence (P30531 whole entry): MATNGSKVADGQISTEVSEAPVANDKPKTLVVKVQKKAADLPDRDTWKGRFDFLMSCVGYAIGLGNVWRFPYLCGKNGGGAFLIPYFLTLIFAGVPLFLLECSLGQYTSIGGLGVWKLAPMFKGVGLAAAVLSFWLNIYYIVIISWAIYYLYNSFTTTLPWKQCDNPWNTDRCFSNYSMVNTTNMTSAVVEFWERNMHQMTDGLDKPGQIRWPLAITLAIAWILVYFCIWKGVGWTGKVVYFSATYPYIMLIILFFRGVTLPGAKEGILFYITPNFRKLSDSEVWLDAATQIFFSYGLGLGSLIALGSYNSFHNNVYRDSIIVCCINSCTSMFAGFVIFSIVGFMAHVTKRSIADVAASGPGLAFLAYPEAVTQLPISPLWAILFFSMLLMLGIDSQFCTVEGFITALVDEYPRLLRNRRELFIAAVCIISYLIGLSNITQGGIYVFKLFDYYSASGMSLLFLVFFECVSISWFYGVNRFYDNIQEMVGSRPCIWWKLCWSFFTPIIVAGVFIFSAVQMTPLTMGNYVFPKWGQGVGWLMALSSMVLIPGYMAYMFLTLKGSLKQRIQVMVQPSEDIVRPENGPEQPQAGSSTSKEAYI
Summary of the method: (§1)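 Competitive MS Binding Assay using membrane preparations from HEK293 cells expressing the transporter. hGAT-1 membranes were prepared the same way as mGAT1 membranes. Affinity reported as pKi ± SEM from three independent experiments.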

[3] = target: T1, Sodium- and chloride-dependent GABA transporter 1; test: Binding affinity to mouse GAT1 expressed in HEK293 cells using NO71156 as unlabelled marker by LC-ESI-MS-MS based competitive MS binding assay; assay type: cell-based; summary of the method: as §1
[4] = target: T5, GABA transporter 3 (Mus musculus) (UniProt P31649); test: Inhibition of mouse GAT3 expressed in HEK293 cells assessed as remaining [3H]GABA uptake at 100 uM by [3H]GABA uptake assay; assay type: cell-based
T5 sequence (whole entry): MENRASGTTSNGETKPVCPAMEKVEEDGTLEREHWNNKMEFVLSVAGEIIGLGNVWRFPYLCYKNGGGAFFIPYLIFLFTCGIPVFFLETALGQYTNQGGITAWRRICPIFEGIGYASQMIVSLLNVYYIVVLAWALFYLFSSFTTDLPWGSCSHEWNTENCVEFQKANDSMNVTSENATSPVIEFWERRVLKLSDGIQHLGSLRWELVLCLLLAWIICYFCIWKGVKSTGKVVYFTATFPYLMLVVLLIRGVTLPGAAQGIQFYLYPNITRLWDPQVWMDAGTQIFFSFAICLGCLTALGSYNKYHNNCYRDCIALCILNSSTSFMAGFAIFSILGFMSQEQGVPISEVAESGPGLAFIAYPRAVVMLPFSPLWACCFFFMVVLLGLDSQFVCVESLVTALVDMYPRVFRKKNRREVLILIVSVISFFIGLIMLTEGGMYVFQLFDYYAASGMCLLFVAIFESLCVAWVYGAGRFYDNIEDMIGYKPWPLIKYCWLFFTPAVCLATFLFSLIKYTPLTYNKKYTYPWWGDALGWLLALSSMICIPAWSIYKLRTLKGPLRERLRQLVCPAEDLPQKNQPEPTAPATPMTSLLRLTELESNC
Summary of the method: (§2)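 Transfected HEK293 cells (mGAT1–4) tested for [3H]GABA uptake at 100 µM test substance. Remaining uptake is expressed against a control without inhibitor.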

GABA transporter 3 = target: T6, GABA transporter 3 (Mus musculus, UniProt P31649); test: Inhibition of mouse GAT3 expressed in HEK293 cells by [3H]GABA uptake assay; assay type: cell-based
T6 sequence (P31649 whole entry): T5 sequence (whole entry)

[5] = target: T4, Sodium- and chloride-dependent GABA transporter 1; test: Inhibition of human GAT1 expressed in HEK293 cells by [3H]GABA uptake assay; assay type: cell-based
[6] = target: T7, GABA transporter 2 (Mus musculus) (UniProt P31651); test: Inhibition of mouse GAT2 expressed in HEK293 cells assessed as remaining [3H]GABA uptake at 100 uM by [3H]GABA uptake assay; assay type: cell-based; summary of the method: as §2
T7 sequence (whole entry): T2 sequence (P31651 whole entry)

[7] = target: T8, GABA transporter 4 (Mus musculus) (UniProt P31650); test: Inhibition of mouse GAT4 expressed in HEK293 cells assessed as remaining [3H]GABA uptake at 100 uM by [3H]GABA uptake assay; assay type: cell-based; summary of the method: as §2
T8 sequence (whole entry): T3 sequence (P31650 whole entry)

[8] = target: Sodium- and chloride-dependent GABA transporter 1 (Mus musculus) (UniProt P31648); test: Inhibition of mouse GAT1 expressed in HEK293 cells assessed as remaining [3H]GABA uptake at 1 mM by [3H]GABA uptake assay; assay type: cell-based
Summary of the method: (§3)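 Radioactive [3H]GABA uptake run in HEK293 cells expressing mGAT1–4 with 1 mM test substance. Readout is % remaining uptake relative to an inhibitor-free control.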

[9] = target: T7, GABA transporter 2 (Mus musculus); test: Inhibition of mouse GAT2 expressed in HEK293 cells assessed as remaining [3H]GABA uptake at 1 mM by [3H]GABA uptake assay; assay type: cell-based; summary of the method: as §3
[10] = target: T5, GABA transporter 3 (Mus musculus); test: Inhibition of mouse GAT3 expressed in HEK293 cells assessed as remaining [3H]GABA uptake at 1 mM by [3H]GABA uptake assay; assay type: cell-based; summary of the method: as §3
Mus musculus = species: Mus musculus; test: Selectivity for mouse GAT1 over mouse GAT4
[11] = target: T8, GABA transporter 4 (Mus musculus); test: Inhibition of mouse GAT4 expressed in HEK293 cells assessed as remaining [3H]GABA uptake at 1 mM by [3H]GABA uptake assay; assay type: cell-based; summary of the method: as §3
[12] = target: Sodium- and chloride-dependent GABA transporter 1 (Mus musculus) (UniProt P31648); test: Inhibition of mouse GAT1 expressed in HEK293 cells assessed as remaining [3H]GABA uptake at 100 uM by [3H]GABA uptake assay; assay type: cell-based; summary of the method: as §2

Row | IC50 [1] [µM] | IC50 (GABA transporter 4) [µM] | Ki [3] [µM] | IC50 (GABA transporter 3) [µM] | Activity [6] [%] | Activity [9] [%] | SMILES | further results
1 | 100 | 100 | 37.2 | – | – | – | Cc1ccsc1C(=CCCN1CCC[C@@H]1[C@H](N)C(=O)O)c1sccc1C (racemic) | IC50 (GABA transporter 2): 100 µM; Ki [2]: 19.1 µM; Activity [4]: 63%
2 | 2.29 | – | 0.145 | 100 | 60 | – | O=C(O)[C@@H](O)[C@H]1CCCN1CCC=C(c1ccccc1)c1ccccc1 (racemic) | IC50 [5]: 1.91 µM; Ki [2]: 0.214 µM; Activity [7]: 55%
3 | – | 372 | – | – | – | 52 | N[C@H](C(=O)O)[C@H]1CCCN1 (racemic) | Activity [8]: 1%; Activity [10]: 59%
4 | 14.1 | 31.6 | 17.4 | 30.2 | – | – | Cc1ccsc1C(=CCCN1CCC[C@@H]1[C@@H](N)C(=O)O)c1sccc1C (racemic) | IC50 (GABA transporter 2): 42.7 µM; Ki [2]: 20.4 µM
5 | 1000 | 14.1 | – | 36.3 | – | – | O=C(O)[C@H](O)[C@H]1CCCN1 (racemic) | IC50 (GABA transporter 2): 170 µM; Selectivity ratio (Mus musculus): > 71
6 | – | – | – | – | – | 108 | CC(C)(C(=O)O)[C@H]1CCCN1 (racemic) | Activity [8]: 83%; Activity [10]: 93%; Activity [11]: 95%
7 | – | 6.61 | – | – | 64 | – | COc1ccc(C(OCCN2CCC[C@@H]2[C@H](O)C(=O)O)(c2ccc(OC)cc2)c2ccc(OC)cc2)cc1 (racemic) | Activity [12]: 80%; Activity [4]: 70%
8 | – | 5.75 | – | 17 | 56 | – | COc1ccc(C(OCCN2CCC[C@@H]2[C@@H](O)C(=O)O)(c2ccc(OC)cc2)c2ccc(OC)cc2)cc1 (racemic) | Activity [12]: 68%
9 | – | 339 | – | 309 | – | 59 | CC(C(=O)O)[C@H]1CCCN1 (mixture of isomers) | Activity [8]: 83%
10 | 123 | 21.4 | – | 26.9 | – | – | N[C@@H](C(=O)O)[C@H]1CCCN1 (racemic) | IC50 (GABA transporter 2): 158 µM
11 | 25.1 | – | 3.89 | – | 89 | – | O=C(O)[C@H](O)[C@H]1CCCN1CCC=C(c1ccccc1)c1ccccc1 (racemic) | IC50 [5]: 13.8 µM; Ki [2]: 3.98 µM; Activity [4]: 97%; Activity [7]: 59%
12 | – | – | 0.0372 | – | – | – | Cc1ccsc1C(=CCCN1CCC[C@@H](C(=O)O)C1)c1sccc1C [TIAGABINE] | –
13 | – | – | – | – | – | 91 | O=C(O)C1([C@H]2CCCN2)CCC1 (racemic) | Activity [8]: 92%; Activity [10]: 73%; Activity [11]: 110%
14 | – | – | – | – | – | 82 | CCC(C(=O)O)[C@H]1CCCN1 (mixture of isomers) | Activity [8]: 78%; Activity [10]: 78%; Activity [11]: 95%
15 | 407 | 309 | – | 141 | – | 77 | O=C(O)C[C@@H]1CCCN1 | –
16 | 49 | 17.4 | – | 11.5 | 66 | – | N[C@@H](C(=O)O)[C@H]1CCCN1CCC=C(c1ccccc1)c1ccccc1 (racemic) | –
17 | 2.14 | – | 0.102 | 42.7 | 58 | – | Cc1ccsc1C(=CCCN1CCC[C@@H]1[C@H](O)C(=O)O)c1sccc1C (racemic) | IC50 [5]: 0.724 µM; Ki [2]: 0.0661 µM; Selectivity ratio (Mus musculus): > 47; Activity [7]: 59%
18 | 34.7 | – | – | – | 61 | – | N[C@H](C(=O)O)[C@H]1CCCN1CCC=C(c1ccccc1)c1ccccc1 (racemic) | Activity [4]: 71%; Activity [7]: 83%
19 | 240 | 1120 | – | 339 | – | 81 | O=C(O)C[C@H]1CCCN1 | –
20 | 3.39 | – | 1.07 | – | 63 | – | Cc1ccsc1C(=CCCN1CCC[C@@H]1[C@@H](O)C(=O)O)c1sccc1C (racemic) | IC50 [5]: 4.17 µM; Ki [2]: 1.1 µM; Selectivity ratio (Mus musculus): > 29; Activity [4]: 90%; Activity [7]: 74%
21 | – | – | – | 269 | – | 95 | O=C(O)[C@@H](O)[C@H]1CCCN1 (racemic) | Activity [8]: 53%; Activity [11]: 61%
